Assay results published in ChEMBL document CHEMBL2086359, “Tormentic acid derivatives: synthesis and apoptotic activity” (Eur J Med Chem, 2012).
Active and inactive are the calls of the source. The calls are words filed in the database; no cut-off is given here.

Tests used:
[1] = system: 518A2; assay: Induction of apoptosis in human 518A2 cells after 24 to 48 hrs by DNA laddering assay; type: functional, cell-based
Summary of the method: (§1)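 About 1×10^6 cells were grown in 25 cm2 flasks to 80% and exposed to compound-loaded medium for 24–48 h, with blank medium as control. Cells were collected from the supernatant (300 g, 4 °C), washed in PBS and lysed. Lysates were digested with RNase for 2 h at 37 °C, then with proteinase K for 12 h at 50 °C. DNA was run on agarose gel electrophoresis ([…], 2 h).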

[2] = Cytotoxicity against human 518A2 cells after 96 hrs by SRB assay; type: functional, cell-based
Summary of the method: (§2)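 Monolayer cultures kept in RPMI 1640 with 10% heat-inactivated FBS and penicillin/streptomycin at 37 °C, 5% CO2. Exponentially growing cells were seeded and treated 24 h later with serial dilutions (0–30 µM) for 96 h, with DMSO or DMF at most 0.5% final. Cells were fixed with 10% TCA at 4 °C and stained with 0.4% SRB for about 30 min. Plates were washed with 1% acetic acid and the dye dissolved in 10 mM Tris base. Absorbance was read at 570 nm and survival taken relative to untreated controls. IC50 was estimated from dose–response curves, averaged from at least 5 independent experiments.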

[3] = system: A2780; assay: Cytotoxicity against human A2780 cells after 96 hrs by SRB assay; type: functional, cell-based; summary of the method: as §2
[4] = system: A549; assay: Cytotoxicity against human A549 cells after 96 hrs by SRB assay; type: functional, cell-based; summary of the method: as §2
[5] = system: NIH3T3; assay: Cytotoxicity against mouse NIH/3T3 cells after 96 hrs by SRB assay; type: cell-based; summary of the method: as §2
[6] = system: 8505C; assay: Induction of apoptosis in human 8505C cells migration of phosphatidylserine from inner to outer cell membrane at 3.5 uM after 6 hrs by Annexin V-FITC/PI based FACS analysis; type: functional
[7] = system: MCF7; assay: Cytotoxicity against human MCF7 cells after 96 hrs by SRB assay; type: functional, cell-based; summary of the method: as §2
[8] = system: 8505C; assay: Induction of apoptosis in human 8505C cells after 24 to 48 hrs by DNA laddering assay; type: functional, cell-based; summary of the method: as §1
[9] = system: DLD-1; assay: Cytotoxicity against human DLD1 cells after 96 hrs by SRB assay; type: functional, cell-based; summary of the method: as §2
[10] = system: 8505C; assay: Cytotoxicity against human 8505C cells after 96 hrs by SRB assay; type: functional, cell-based; summary of the method: as §2
[11] = Cytotoxicity against human WW030272 cells after 96 hrs by SRB assay; type: cell-based; summary of the method: as §2
[12] = Cytotoxicity against human A253 cells after 96 hrs by SRB assay; type: functional, cell-based; summary of the method: as §2
[13] = system: 8505C; assay: Induction of apoptosis in human 8505C cells assessed as induction of cell death after 24 to 48 hrs by AO/PI exclusion dye assay; type: functional, cell-based
Summary of the method: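 About 1×10^6 cells were grown in 25 cm2 flasks to 80% and given compound-loaded medium for 24–48 h, with blank medium as control. Cells were recovered from the supernatant (300 g, 4 °C), washed and resuspended in PBS. They were mixed 1:1 with AO/PI solution and viewed by fluorescence microscopy: green cells were scored as apoptotic, red as necrotic.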

In the case of `COC(=O)[C@]12CC[C@@H](C)[C@@](C)(O)[C@H]1C1=CC[C@@H]3[C@@]4(C)C[C@@H](OC(=O)CCl)[C@H](OC(=O)CCl)C(C)(C)[C@@H]4CC[C@@]3(C)[C@]1(C)CC2`, the Activity [1] is reported as “Active”, the IC50 [2] is reported as 1.1 µmol and the IC50 [3] is reported as 0.8 µmol. The IC50 [4] was 1.2 µmol, the IC50 [5] was 1.1 µmol and the Activity [6] was “Active”. For the same compound, the IC50 [7] was 1.5 µmol, the Activity [8] was “Active” and the IC50 [9] was 2.2 µmol. For the same compound, the IC50 [10] was 1.6 µmol, the IC50 [11] was 3.4 µmol and the IC50 [12] was 1.6 µmol. For the same compound, the Activity [13] was “Active”.
